Published values from different studies.
Compare with care: the assays were run in different laboratories.
Target: Inhibitor of nuclear factor kappa-B kinase subunit alpha (CHUK, Homo sapiens, UniProt O15111)
Sequence (O15111 1-745, as in one of the studies): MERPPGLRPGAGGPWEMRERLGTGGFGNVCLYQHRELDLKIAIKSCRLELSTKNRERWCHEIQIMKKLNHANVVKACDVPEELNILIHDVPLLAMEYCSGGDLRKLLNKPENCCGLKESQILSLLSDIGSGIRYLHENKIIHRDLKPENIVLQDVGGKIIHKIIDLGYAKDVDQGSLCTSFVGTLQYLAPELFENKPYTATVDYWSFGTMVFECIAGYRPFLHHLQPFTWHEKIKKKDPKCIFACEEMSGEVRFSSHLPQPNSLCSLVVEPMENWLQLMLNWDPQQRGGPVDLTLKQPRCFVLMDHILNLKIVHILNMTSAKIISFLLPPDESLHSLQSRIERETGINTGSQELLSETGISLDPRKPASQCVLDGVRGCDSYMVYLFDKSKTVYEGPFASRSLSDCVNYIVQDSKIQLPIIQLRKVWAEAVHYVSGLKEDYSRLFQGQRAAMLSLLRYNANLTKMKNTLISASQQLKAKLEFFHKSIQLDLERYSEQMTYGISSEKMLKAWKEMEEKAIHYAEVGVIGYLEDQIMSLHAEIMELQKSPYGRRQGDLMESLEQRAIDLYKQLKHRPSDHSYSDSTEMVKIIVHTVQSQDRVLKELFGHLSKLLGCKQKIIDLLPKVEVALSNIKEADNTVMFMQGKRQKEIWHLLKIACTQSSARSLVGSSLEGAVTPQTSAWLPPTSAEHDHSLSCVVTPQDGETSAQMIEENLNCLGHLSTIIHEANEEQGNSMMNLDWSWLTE

| Structure (SMILES) | assay | conditions | remaining binding [%] |
| --- | --- | --- | --- |
| C[C@@H](c1cccc(C#N)c1)n1cc(Cl)cc(C(N)=O)c1=N | cell-free assay, competition with immobilised ligand | 1 µM | 100 |
| Nc1ncc2c(n1)-c1c([nH]c3ccc(C#CC4CC4)cc13)CCCC2 | binding, competition with immobilised ligand | 1 µM | 98 |
| COc1cnc(Nc2cccc(S(N)(=O)=O)c2)nc1N1CCN(c2ccccc2)CC1 | binding, competition with immobilised ligand | 1 µM | 89 |
| Nc1c(C(=O)NCc2ccc(C(=O)NCCCC3CCCCC3)cc2)cnn1-c1ccccc1 | cell-free assay, competition with immobilised ligand | 0.1 µM | 100 |
| C[C@@H]1CN(c2ccc3ncc(-c4ccc5[nH]nc(C6CC6)c5c4)n3n2)C[C@H](C)O1 | binding, competition with immobilised ligand | 50 nM | 86 |
| CS(=O)(=O)c1cc(C2(NC(=O)c3cncc4c3cnn4-c3ccc(F)cc3)CC2)ccn1 | cell-free assay, competition with immobilised ligand | 1 µM | 100 |
| O=C(Nc1c[nH]nc1C(=O)NC1CCNCC1)c1cc(F)cc(F)c1 | binding, competition with immobilised ligand | 1 µM | 100 |
| O=C(NC[C@@H]1[C@H]2CN(C(=O)OCc3cc(C(F)(F)F)cc(C(F)(F)F)c3)C[C@@H]12)c1ccc2[nH]nnc2c1 | cell-free assay, competition with immobilised ligand | 1 µM | 100 |
| CN(C)c1ncc(F)c(-c2cnn3ncccc23)n1 | binding | 1 µM | 70 |
| O=C(Nc1cnc(Oc2ccc(F)cc2)nc1)N1CCc2ncccc2[C@@H]1c1ccc(F)cc1 | cell-free assay, competition with immobilised ligand | 1 µM | 100 |
| COc1ccnn2ncc(-c3ccnc(N(C)C)n3)c12 | binding | 1 µM | 71 |
| CCC(=O)N[C@H]1CC[C@@H](C(=O)N(C)c2ccc(-c3nc4ccccc4o3)cc2)C1 | cell-free assay, competition with immobilised ligand | 1 µM | 100 |
| CCN1CCN(Cc2ccc(C(=O)Nc3ccc(C)c(Oc4ccc5c(c4)CC(=O)N5)c3)cc2C(F)(F)F)CC1 | binding, competition with immobilised ligand | 1 µM | 74 |
| c1cncc(-c2cccc(Nc3nccc(NC4CCCCC4)n3)c2)c1 | binding, competition with immobilised ligand | 10 µM | 87 |
| O=C(NCCCN1CCOCC1)c1ccc(Nc2nccc(-c3cc4ccccc4s3)n2)cc1 | binding, competition with immobilised ligand | 1 µM | 12 |
| N[C@H]1CCN(c2nccc(-c3cnn4ncccc34)n2)C1 | binding | 1 µM | 82 |
| N#Cc1ccccc1CSc1nnc2c(n1)[nH]c1ccccc12 | binding, competition with immobilised ligand | 10 µM | 100 |
| CN(c1nccc(-c2cnn3ncccc23)n1)C1CC1 | binding | 1 µM | 100 |
| O=C(c1ccc(Nc2ncc(Cl)c(-c3ccc(Cl)s3)n2)cc1)N1CCC(N2CCCC2)CC1 | binding, competition with immobilised ligand | 1 µM | 2.9 |
| CN(C)c1nccc(-c2cnc3ncccn23)n1 | binding | 1 µM | 71 |
| CC1=C(C#N)C(c2ccc3c(c2)c(NC(=O)c2ccccc2C)nn3C)C(C#N)=C(C)N1 | cell-free assay, competition with immobilised ligand | 1 µM | 77 |
| C[C@H]1CCN(c2nccc(-c3cnn4ncccc34)n2)C1 | binding | 1 µM | 62 |
| O=C(NS(=O)(=O)c1ccc(NCC2CCOCC2)c([N+](=O)[O-])c1)c1ccc(N2CCN(Cc3ccc(C(F)(F)F)cc3-c3ccc(Cl)cc3)CC2)cc1Oc1cnc2[nH]ccc2c1 | cell-free assay, competition with immobilised ligand | 1 µM | 81 |
| O=C(c1ccc(Nc2ncc(Cl)c(-c3cc4ccccc4s3)n2)cc1)N1CCC(N2CCCC2)CC1 | binding, competition with immobilised ligand | 1 µM | 0.8 |
| c1cnn2ncc(-c3ccnc(N4CCC45COC5)n3)c2c1 | binding | 1 µM | 35 |
